Source: ChEMBL document CHEMBL1955770, “Inhibition of S/G2 phase CDK4 reduces mitotic fidelity” (J Biol Chem, 2006)
Active and inactive are the calls of the source. No cut-off for these calls is given here.

Assays:
[1] = test system: SW480; test: Toxicity in human SW480 cells at IC50 after 3 days by MTT assay; type: cell-based; settings: sw480, 72 h
[2] = test system: HeLa; test: Cell cycle arrest in human HeLa cells assessed as accumulation at G1 phase at 2 uM treated 2 hr and measured 8 hr post double thymidine-synchrony release using propidium iodide staining by FACS analysis (reference value: 6 %); type: functional
[3] = Cell cycle arrest in human SK-MEL-13 cells assessed as accumulation at S phase at 2 uM treated 1 hr and measured 8 hr post double hydroxyurea-synchrony release using propidium iodide staining by FACS analysis (reference value: 74 %); type: functional, cell-based
Outline: (§1)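 SK-Mel-13 cells synchronized with 2 mM hydroxyurea, then treated with 2 μM CDK4 inhibitor or left untreated 1 h after release. Harvested at indicated times post-release, ethanol-fixed, propidium iodide/RNase stained, and DNA content read by FACS. Proportions of G1, S and G2/M cells derived with ModFit.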

[4] = test system: MDA-MB-453; test: Antiproliferative activity against human MDA-MB-453 assessed as inhibition of S phase cells after 48 hrs by MTT assay; type: functional, cell-based; settings: MDA-MB-453, 48 h
Outline: (§2)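 Cells grown in DMEM with 3 mM HEPES and 10% Serum Supreme at 37 °C, 5% CO2. Proliferation read by MTT assay 48 h after drug addition; IC50 given as mean of two separate determinations, each in duplicate.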

[5] = test system: HeLa; test: Cell cycle arrest in human HeLa cells assessed as accumulation at G2/M phase at 2 uM treated 6 hr and measured 8 hr post double thymidine-synchrony release using propidium iodide staining by FACS analysis (reference value: 86 %); type: functional
Outline: (§3)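 Cells harvested at set times post-release, fixed in 70% ethanol, stained with 5 μg/ml propidium iodide plus 0.5 mg/ml RNase A, and analysed by flow cytometry. Cell-cycle phase fractions calculated by ModFit.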

[6] = test system: HeLa; test: Cell cycle arrest in human HeLa cells assessed as accumulation at S phase at 2 uM treated 6 hr and measured 10 hr post double thymidine-synchrony release using propidium iodide staining by FACS analysis (reference value: 1 %); type: functional; outline: as §3
[7] = test system: HeLa; test: Cell cycle arrest in Rb-deficient human HeLa cells assessed as accumulation at S phase at 2 uM after 24 hrs by FACS analysis; type: functional
Outline: (§4)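 Ethanol-fixed cells stained with propidium iodide/RNase A, DNA content read by FACS, phase and sub-diploid fractions calculated with ModFit.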

[8] = test system: A2058; test: Cell cycle arrest in human A2058 cells assessed as accumulation at G2/M phase at 2 uM treated 1 hr and measured 12 hr post double hydroxyurea-synchrony release using propidium iodide staining by FACS analysis (reference value: 39 %); type: functional
[9] = test system: MDA-MB-435; test: Toxicity in human MDA-MB-435 cells at IC50 after 3 days by MTT assay; type: cell-based; settings: mda-mb-435, 72 h
[10] = Cell cycle arrest in human SK-MEL-13 cells assessed as accumulation at G2/M phase at 2 uM treated 1 hr and measured 8 hr post double hydroxyurea-synchrony release using propidium iodide staining by FACS analysis (reference value: 16 %); type: functional, cell-based; outline: as §1
[11] = Inhibition of AKT using fluorescent substrate by IMAP assay
Outline: (§5)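 Run in-house using IMAP: phosphorylated fluorescent peptide substrate binds preferentially to immobilized metal beads, which quantifies kinase activity. ATP at 3× the Km of each enzyme.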

[12] = test system: HeLa; test: Cell cycle arrest in human HeLa cells assessed as time delay in progression through mitosis at 2 uM treated 2 hr post double thymidine-synchrony release using propidium iodide staining by FACS analysis; type: functional; outline: as §3
[13] = test system: HeLa; test: Cell cycle arrest at G2 phase in human HeLa cells at 2 uM treated 8 hr and measured 12 hr post-synchrony release using Propidium iodide staining by FACS analysis in presence of ATM/ATR signaling inhibitor caffiene; type: functional, cell-based
[14] = test system: HeLa; test: Cell cycle arrest in human HeLa cells assessed as accumulation at G2/M phase at 2 uM treated 6 hr and measured 10 hr post double thymidine-synchrony release using propidium iodide staining by FACS analysis (reference value: 31 %); type: functional; outline: as §3
[15] = test system: NCI-H460; test: Toxicity in human H460a cells at IC50 after 3 days by MTT assay; type: cell-based; settings: nci-h460, 72 h
[16] = test system: A2058; test: Cell cycle arrest in human A2058 cells assessed as accumulation at G1 phase at 2 uM treated 1 hr and measured 8 hr post double hydroxyurea-synchrony release using propidium iodide staining by FACS analysis; type: functional
[17] = test system: SW480; test: Toxicity in human SW480 cells at 8 uM by MTT assay; type: cell-based; settings: sw480, 8 µM
[18] = test system: HCT-116; test: Cell cycle arrest in Rb-competent human HCT116 cells assessed as […] at IC90 after 24 hrs using BrdUrd staining by FACS analysis (Rvb =38 %); type: functional
[19] = target: Mitogen-activated protein kinase 3 (Homo sapiens, UniProt P27361); test: Inhibition of ERK1 using fluorescent substrate by IMAP assay; outline: as §5
[20] = Cell cycle arrest in Rb-competent human SK-MEL-13 cells assessed as accumulation at sub-diploid phase at 2 uM after 24 hrs by FACS analysis; type: functional; outline: as §4
[21] = Cell cycle arrest in human SK-MEL-13 cells assessed as accumulation at G1 phase at 2 uM treated 1 hr and measured 8 hr post double hydroxyurea-synchrony release using propidium iodide staining by FACS analysis (reference value: 10 %); type: functional, cell-based; outline: as §1
[22] = test system: HeLa; test: Cell cycle arrest in human HeLa cells assessed as accumulation at G2/M phase at 2 uM treated 2 hr and measured 10 hr post double thymidine-synchrony release using propidium iodide staining by FACS analysis (reference value: 31 %); type: functional; outline: as §3
[23] = test system: HeLa; test: Induction of abberent mitosis in human HeLa cells expressing GFP-H2B assessed as low survivin staining cells at 2 uM by immunofluorescence method (reference value: 9%); type: functional
[24] = test system: COLO 205; test: Toxicity in human COLO205 cells at IC50 after 3 days by MTT assay; type: cell-based; settings: colo 205, 72 h
[25] = test system: HCT-116; test: Cell cycle arrest in Rb-competent human HCT116 cells assessed as […] at IC50 after 24 hrs using BrdUrd staining by FACS analysis (Rvb =38 %); type: functional
[26] = test system: COLO 205; test: Antiproliferative activity against human COLO205 cells assessed as inhibition of S phase after 48 hrs by MTT assay; type: functional, cell-based; settings: COLO 205, 48 h; outline: as §2
[27] = test system: A2058; test: Cell cycle arrest in human A2058 cells assessed as accumulation at S phase at 2 uM treated 1 hr and measured 12 hr post double hydroxyurea-synchrony release using propidium iodide staining by FACS analysis (reference value: 47 %); type: functional
[28] = Cell cycle arrest in Rb-competent human SK-MEL-13 cells assessed as accumulation at S phase at 2 uM after 24 hrs by FACS analysis; type: functional; outline: as §4
[29] = test system: A2058; test: Cell cycle arrest in human A2058 cells assessed as accumulation at G1 phase at 2 uM treated 1 hr and measured 12 hr post double hydroxyurea-synchrony release using propidium iodide staining by FACS analysis (reference value: 14 %); type: functional
[30] = Inhibition of p38 MAPK using fluorescent substrate by IMAP assay; outline: as §5
[31] = test system: HeLa; test: Cell cycle arrest at G2 phase in human HeLa cells at 2 uM treated 8 hr and measured 12 hr post-synchrony release using Propidium iodide staining by FACS analysis; type: functional, cell-based

Mitogen-activated protein kinase 3, sequence (P27361 whole entry): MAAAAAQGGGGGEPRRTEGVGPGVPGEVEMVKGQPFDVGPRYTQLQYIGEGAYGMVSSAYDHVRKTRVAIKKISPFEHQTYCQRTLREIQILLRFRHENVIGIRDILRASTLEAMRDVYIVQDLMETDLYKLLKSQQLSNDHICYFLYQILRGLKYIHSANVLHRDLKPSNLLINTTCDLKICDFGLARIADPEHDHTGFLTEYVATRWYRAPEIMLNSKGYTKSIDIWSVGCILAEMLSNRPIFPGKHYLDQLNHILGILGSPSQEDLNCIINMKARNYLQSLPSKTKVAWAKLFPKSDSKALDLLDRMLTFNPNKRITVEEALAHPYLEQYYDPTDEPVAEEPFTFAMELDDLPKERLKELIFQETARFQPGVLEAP

SMILES | Activity [1] | Activity [2] [%] | Activity [3] [%] | IC50 [4] [nM] | Activity [5] [%] | Activity [6] [%] | Activity [7] [%] | Activity [8] [%] | Activity [9] | Activity [10] [%] | IC50 [11] [nM] | Time [12] [h] | Activity [13] | Activity [14] [%] | Activity [15] | Activity [16] [%] | Activity [17] | Activity [18] [%] | IC50 [19] [nM] | Activity [20] [%] | other results
COc1cccc(C(=O)c2sc(Nc3ccc(N4CCN(C(C)C)CC4)cc3)nc2N)c1 | Toxic | 7 | 18 | 710 | 88 | 1 | 27 | 60 | Toxic | 70 | > 200000 | 4 | Active | 43 | Toxic | 8 | Toxic | 11 | > 100000 | 9 | Activity [21]: 12%; Activity [22]: 90%; Activity [23]: 18%; Activity [24]: Toxic; Activity [25]: 20%; IC50 [26]: 560 nM; Activity [27]: 40%; Activity [28]: 7%; Activity [29]: 0%; IC50 [30]: > 100000 nM; Activity [31]: Active
CN1CCN(c2ccc(Nc3nc(N)c(C(=O)c4ccc5c(c4)OCCO5)s3)cc2)CC1 | Toxic | 7 | 18 | 1450 | 88 | 1 | 27 | 60 | Toxic | 70 | > 200000 | 4 | Active | 43 | Toxic | 8 | Toxic | 11 | > 100000 | 9 | Activity [21]: 12%; Activity [22]: 90%; Activity [23]: 18%; Activity [24]: Toxic; Activity [25]: 20%; IC50 [26]: 2040 nM; Activity [27]: 40%; Activity [28]: 7%; Activity [29]: 0%; IC50 [30]: 29000 nM; Activity [31]: Active
